According to ChEMBL document CHEMBL4229565 (J Med Chem, 2018):
Calls of active or inactive are those of the source. No cut-off for these calls is given here.

How the values were obtained:
[1] = Drug metabolism in CD1 mouse plasma assessed as 4-(azepan-1-yl)-3-(4-methoxyphenylsulfonamido)benzoic acid formation at 50 uM incubated for 30 to 180 mins by UPLC-MS/MS analysis; type: ADME, cell-free
[2] = system: Trypanosoma brucei brucei; assay: Antitrypanosomal activity against bloodstream form of Trypanosoma brucei brucei s427 after 69 hrs by resazurin-based […] analysis; type: functional, organism-based; conditions: s427, 69 h
How it was run: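 Bloodstream T. b. brucei s427 was grown in modified HMI9 (56 μM 1-thioglycerol in place of 2-mercaptoethanol) and counted by hemocytometer. Cells (10^4/ml) were added to compound in DMSO and incubated 69 h at 37 °C, 5% CO2. Resazurin (50 μM final) was then added for 4 h more. Fluorescence read at ex 528/em 590 nm.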

[3] = Inhibition of Trypanosoma brucei NMT using [3H]-myristoyl-coA/biotinylated CAP5.5 as substrate after 50 mins by scintillation proximity assay
How it was run: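 TbNMT scintillation proximity assay at 22–23 °C, with test compound dilutions added in DMSO. Reaction: 30 mM Tris pH 7.4, 0.5 mM EDTA, 0.5 mM EGTA, 1.25 mM DTT, 0.1% Triton X-100, 0.125 μM [3H]myristoyl-coA, 0.5 μM biotinylated CAP5.5 peptide, 5 nM enzyme. Enzyme added first, then substrate mix to start; stopped after 50 min with phosphoric acid pH 4.0/MgCl2/SPA beads; scintillation counting.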

[4] = Half life in CD1 mouse plasma at 50 uM by UPLC-MS/MS analysis; type: ADME, cell-free
[5] = biological target: Voltage-gated inwardly rectifying potassium channel KCNH2 (Homo sapiens, UniProt Q12809); assay: Inhibition of human ERG by patch clamp assay
[6] = Intrinsic clearance in CD1 mouse liver microsomes at 1 uM measured up to 30 mins by UPLC-MS/MS method; type: ADME, microsome; conditions: 0.5 h
[7] = Fraction unbound in CD1 mouse plasma at 10 ug/ml after 5 hrs by UPLC-MS/MS analysis
[8] = system: Trypanosoma brucei brucei; assay: Antitrypanosomal activity against Trypanosoma brucei brucei GVR35 trypomastigotes infected in NMRI mouse assessed as reduction in parasitaemia level at 50 to 200 mg/kg, po administered twice daily for 5 days starting from day 21 post infection; type: functional, organism-based
[9] = AUC (0 to 8 hrs) in NMRI mouse at 50 mg/kg, po administered via gavage by UPLC/MS/MS analysis; type: ADME, organism-based; set-up: dose 50 mg/kg, time < 8 hr, route oral; conditions: in vivo
[10] = Tmax in NMRI mouse at 50 mg/kg, po administered via gavage by UPLC/MS/MS analysis; type: ADME, organism-based; conditions: in vivo
[11] = Cmax in NMRI mouse at 50 mg/kg, po administered via gavage by UPLC/MS/MS analysis; type: ADME, organism-based; set-up: dose 50 mg/kg, route oral; conditions: in vivo
[12] = system: Trypanosoma brucei brucei; assay: Antitrypanosomal activity against Trypanosoma brucei brucei s427 trypomastigotes infected in NMRI mouse at 10 mg/kg, po administered twice daily for 4 days starting from day 3 post infection; type: functional, organism-based
How it was run: (§1)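 Stage 1 HAT model: female NMRI mice infected with T. brucei s427. Compound given orally twice a day for 4 days, starting day 3 postinfection. Outcome scored as cure versus relapse.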

[13] = Toxicity in NMRI mouse administered orally for twice per day for 3 days; type: organism-based; conditions: in vivo, po
[14] = system: Trypanosoma brucei brucei; assay: Antitrypanosomal activity against Trypanosoma brucei brucei s427 trypomastigotes infected in NMRI mouse at 0.3 to 3 mg/kg, po administered twice daily for 4 days starting from day 3 post infection; type: functional, organism-based; how it was run: as §1
[15] = system: Trypanosoma brucei brucei; assay: Antitrypanosomal activity against Trypanosoma brucei brucei GVR35 trypomastigotes infected in CF1 mdr1a deficient mouse assessed as reduction in parasitaemia level at 50 mg/kg, po administered twice daily for 5 days starting from day 21 post infection; type: functional, organism-based
How it was run: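 Stage 2 HAT model using CF-1 mdr1a-deficient mice infected with T. b. brucei GVR35. Compound given orally twice daily for 5 days from day 21 postinfection. Comparator arms: Berenil or melarsoprol given intraperitoneally once daily.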

[16] = Ratio of drug level in NMRI mouse brain to plasma at 0.5 mg/kg, iv after 5 to 30 mins by UPLC/MS/MS analysis; conditions: brain and plasma

Sequence of Voltage-gated inwardly rectifying potassium channel KCNH2 (Q12809 whole entry): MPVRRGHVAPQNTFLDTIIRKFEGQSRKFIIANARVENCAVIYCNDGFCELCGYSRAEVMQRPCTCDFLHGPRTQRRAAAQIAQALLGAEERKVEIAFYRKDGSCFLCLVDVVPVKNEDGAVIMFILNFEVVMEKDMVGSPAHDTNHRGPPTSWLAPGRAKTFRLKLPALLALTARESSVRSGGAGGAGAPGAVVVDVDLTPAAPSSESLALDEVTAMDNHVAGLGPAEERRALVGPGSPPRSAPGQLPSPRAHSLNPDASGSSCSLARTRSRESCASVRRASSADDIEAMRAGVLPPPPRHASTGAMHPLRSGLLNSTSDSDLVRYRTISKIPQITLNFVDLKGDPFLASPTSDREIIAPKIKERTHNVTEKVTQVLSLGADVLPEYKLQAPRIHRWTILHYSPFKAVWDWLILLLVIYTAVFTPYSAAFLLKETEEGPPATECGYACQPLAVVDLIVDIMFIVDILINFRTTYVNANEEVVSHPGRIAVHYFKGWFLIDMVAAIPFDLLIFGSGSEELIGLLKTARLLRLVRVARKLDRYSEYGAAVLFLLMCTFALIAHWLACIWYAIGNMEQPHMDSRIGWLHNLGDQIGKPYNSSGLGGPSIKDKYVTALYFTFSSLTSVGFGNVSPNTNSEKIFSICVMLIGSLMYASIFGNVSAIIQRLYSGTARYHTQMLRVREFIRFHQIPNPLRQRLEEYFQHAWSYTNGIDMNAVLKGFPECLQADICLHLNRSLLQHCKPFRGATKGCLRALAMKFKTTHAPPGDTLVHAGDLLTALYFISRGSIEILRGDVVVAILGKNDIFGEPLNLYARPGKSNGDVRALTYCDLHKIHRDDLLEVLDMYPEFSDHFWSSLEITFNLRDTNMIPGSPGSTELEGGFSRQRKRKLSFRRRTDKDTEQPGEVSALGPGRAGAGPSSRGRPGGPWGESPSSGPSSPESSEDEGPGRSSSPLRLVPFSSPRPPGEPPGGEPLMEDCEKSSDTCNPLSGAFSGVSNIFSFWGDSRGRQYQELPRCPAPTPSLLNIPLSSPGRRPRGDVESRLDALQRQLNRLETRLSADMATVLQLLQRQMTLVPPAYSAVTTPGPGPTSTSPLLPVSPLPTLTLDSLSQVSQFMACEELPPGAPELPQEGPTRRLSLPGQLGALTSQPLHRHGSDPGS

## COC(=O)c1ccc(N2CCCCCC2)c(NS(=O)(=O)c2ccc(CCCCC3CCN(C)CC3)cc2)c1
[1]
  Drug metabolism: Metabolite_Detected
[2]
  EC50: 20 nM
[3]
  IC50: 6 nM
[4]
  half-life at 50 µM: < 0.25 h

## CC(C)Cc1ccc2ncccc2c1NS(=O)(=O)c1ccc(CCCO[C@@H]2C[C@H]3CC[C@@H](C2)N3C)cc1
[5]
  IC50: 1600 nM
[2]
  EC50: 91 nM
[6]
  CLH: 1.5 mL/min/g
[7]
  fraction unbound at 5 h, 10 ug/ml: 0.18
[3]
  IC50: 7 nM

## CC(C)Cc1ccc2ncccc2c1NS(=O)(=O)c1ccc(CCCN2CCN3CCC[C@@H]3C2)cc1
[5]
  IC50: 1300 nM
[2]
  EC50: 40 nM
[6]
  CLH: 6.2 mL/min/g
[7]
  fraction unbound at 5 h, 10 ug/ml: 0.17
[3]
  IC50: < 5 nM

## CC(C)Cc1ccc2nn(C)cc2c1NS(=O)(=O)c1ccc(CCCCC2CCN(C)CC2)cc1
[8]
  Activity: inactive
[9]
  AUC(0-t) at 8 h: 48300 ng·h/mL
[5]
  IC50: 3700 nM
[2]
  EC50: 5 nM
[10]
  Tmax: 1 h
[6]
  CLH: 2.9 mL/min/g
[7]
  fraction unbound at 5 h, 10 ug/ml: 0.062
[3]
  IC50: < 5 nM
[11]
  Cmax: 11000 ng/mL
[12]
  Activity: Active
[13]
  MTD at 72 h: > 300 mg/kg
[14]
  Activity: inactive
[15]
  Activity: Active

## CC(C)Cc1ccc2nn(C)cc2c1NS(=O)(=O)c1ccc(CCCOC[C@@H]2CCCN2C)cc1
[5]
  IC50: 3000 nM
[2]
  EC50: 31 nM
[6]
  CLH: 3.7 mL/min/g
[3]
  IC50: < 5 nM

## CC(C)Cc1ccc2nn(C)cc2c1N(C(F)F)S(=O)(=O)c1ccc(CCCCC2CCN(C)CC2)cc1
[16]
  Kp: 1.9
[6]
  CLH: 2.3 mL/min/g

## CC(C)Cc1ccc2nn(C)cc2c1NS(=O)(=O)c1ccc(CCCOC[C@H]2COCCN2C)cc1
[5]
  IC50: 3100 nM
[2]
  EC50: 220 nM
[6]
  CLH: 20 mL/min/g
[3]
  IC50: 7 nM

## CC(C)Cc1ccc2ncccc2c1NS(=O)(=O)c1ccc(CCCCN2CCCN(C)CC2)cc1
[2]
  EC50: 59 nM
[6]
  CLH: 1.8 mL/min/g
[7]
  fraction unbound at 5 h, 10 ug/ml: 0.093
[3]
  IC50: 6 nM
